Consider two molecules from ChEMBL document CHEMBL4359929, “Piperidine and piperazine inhibitors of fatty acid amide hydrolase targeting excitotoxic pathology” (Bioorg Med Chem, 2019).

Data set [1] in a line: Selectivity ratio of IC50 for human recombinant His-tagged MGL expressed in Escherichia coli BL21 DE3 cells to IC50 for rat recombinant His/GST-tagged FAAH expressed in Escherichia coli cells by fluorescence based assay.
The species entered for data set [2] is Homo sapiens. Kind of data set: Selectivity ratio of IC50 for human recombinant His-tagged MGL expressed in Escherichia coli BL21 DE3 cells to IC50 for human recombinant MBP-tagged FAAH expressed in Escherichia coli cells by fluorescence based assay.
The target of data set [3] is T1, Fatty-acid amide hydrolase 1 (Homo sapiens, UniProt O00519).
T1 sequence (O00519 whole entry): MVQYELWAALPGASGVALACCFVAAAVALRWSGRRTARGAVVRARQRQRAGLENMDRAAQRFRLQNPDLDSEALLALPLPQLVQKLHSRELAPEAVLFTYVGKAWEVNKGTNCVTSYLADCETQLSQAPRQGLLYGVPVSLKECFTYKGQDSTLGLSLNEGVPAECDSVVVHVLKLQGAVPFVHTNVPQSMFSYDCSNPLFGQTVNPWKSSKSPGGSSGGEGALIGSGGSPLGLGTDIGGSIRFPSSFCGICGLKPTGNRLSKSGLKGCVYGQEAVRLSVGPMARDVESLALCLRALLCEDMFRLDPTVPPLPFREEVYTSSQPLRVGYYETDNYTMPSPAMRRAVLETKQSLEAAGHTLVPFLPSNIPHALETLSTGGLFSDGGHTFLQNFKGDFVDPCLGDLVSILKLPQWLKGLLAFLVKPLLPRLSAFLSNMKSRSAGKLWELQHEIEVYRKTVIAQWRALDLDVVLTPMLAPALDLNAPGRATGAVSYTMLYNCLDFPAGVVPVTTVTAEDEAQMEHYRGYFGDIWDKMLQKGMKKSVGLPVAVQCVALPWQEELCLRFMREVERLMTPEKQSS
Kind of data set: Inhibition of human recombinant MBP-tagged FAAH expressed in Escherichia coli cells using AAMCA as substrate incubated for 15 mins followed by substrate addition and measured after every 20 mins for 4 hrs by fluorescence based assay. Put shortly:
(§1)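 Fluorescent enzyme assay in throughput format. Human recombinant FAAH or purified rat FAAH used arachidonoyl 7-amino-4-methylcoumarin amide as substrate; human recombinant MGL was run by a similar fluorometric procedure.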

Data set [4] concerns Hippocampus. Put plainly: Neuroprotective activity against Sprague-Dawley rat hippocampus assessed as decrease in KA-induced excitotoxicity by measuring increase in syn IIb level at 3 to 30 uM preincubated for 1 hr followed by KA stimulation for 2 hrs in continued presence of compound followed by KA wash out and then further incubation with compound for 24 hrs by immunoblot analysis. The class given is functional, tissue-based. In short, it runs like this:
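Sprague-Dawley rat hippocampal slices (400 μm, postnatal day 12) cultured 18–20 days at 37 °C, 5% CO2. Pretreated 60 min with 3–30 μM compound or 0.1% DMSO, then 60 μM kainic acid for 2 h with compound. Three washouts, then 24 h recovery with 30 μM compound. Harvested in groups of 7–9; GluR1, synaptophysin and synapsin IIb by immunoblot with optical density. Unpaired t-tests.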
On the technique in general: In western blotting, separated proteins are transferred to a membrane and probed.

The nature of data set [5]: Stability in mouse gastric fluid assessed as half life. The data set is classed as ADME, tissue-based, Gastric juice. Put shortly: (§2)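 Stability assessed as half-life in human, rat and mouse plasma and gastric fluid, and in human, rat and mouse liver microsomal preparations.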
Data set [6] deals with T2, Fatty-acid amide hydrolase 1 (Rattus norvegicus, UniProt P97612).
T2 sequence (P97612 whole entry): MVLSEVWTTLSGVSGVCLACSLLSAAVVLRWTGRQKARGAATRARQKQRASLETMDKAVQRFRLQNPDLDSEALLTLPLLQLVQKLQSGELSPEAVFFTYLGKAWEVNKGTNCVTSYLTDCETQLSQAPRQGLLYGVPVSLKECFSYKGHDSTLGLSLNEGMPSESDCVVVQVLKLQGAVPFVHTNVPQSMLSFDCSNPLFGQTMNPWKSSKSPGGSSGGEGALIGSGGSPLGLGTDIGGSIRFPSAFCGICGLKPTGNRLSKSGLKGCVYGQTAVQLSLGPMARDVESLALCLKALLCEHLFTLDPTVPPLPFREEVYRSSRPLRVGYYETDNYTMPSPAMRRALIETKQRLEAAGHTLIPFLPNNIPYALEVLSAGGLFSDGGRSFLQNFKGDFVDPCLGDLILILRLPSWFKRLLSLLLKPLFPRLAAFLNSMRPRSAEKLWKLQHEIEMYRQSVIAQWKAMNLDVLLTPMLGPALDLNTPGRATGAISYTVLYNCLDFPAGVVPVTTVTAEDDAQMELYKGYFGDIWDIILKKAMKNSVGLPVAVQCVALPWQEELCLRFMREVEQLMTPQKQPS
Kind of data set: Inhibition of rat recombinant His/GST-tagged FAAH expressed in Escherichia coli cells using AAMCA as substrate incubated for 15 mins followed by substrate addition and measured after every 20 mins for 4 hrs by fluorescence based assay. Put shortly: as §1

For data set [7], the species on record is Homo sapiens. Kind of data set: Selectivity ratio of IC50 for human full length ABHD6 expressed in Escherichia coli cells to IC50 for human recombinant MBP-tagged FAAH expressed in Escherichia coli cells by fluorescence based assay.
Data set [8] is described as follows: Stability in rat liver microsomes assessed as half life. The data set is classed as ADME, Microsome. In short, it runs like this:
as §2
(Liver microsomes are vesicles of endoplasmic reticulum, rich in cytochrome P450 enzymes.)

Data set [9] concerns the target Cannabinoid receptor 1 (Rattus norvegicus) (UniProt P20272). Put plainly: Displacement of [3H]CP55940 from CB1 receptor in rat brain by competition-equilibrium binding analysis. The class given is tissue-based. In short, it runs like this:
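Rat brain membranes as CB1 source; competition-equilibrium binding against [3H]CP-55,940.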
On the technique in general: Displacement assays read how much labelled ligand stays bound in the presence of the test substance.

The test system of data set [10] is Hippocampus. Kind of data set: Neuroprotective activity against Sprague-Dawley rat hippocampus assessed as decrease in KA-induced excitotoxicity by measuring increase in syn protein level in dense neuropil at 3 to 30 uM preincubated for 1 hr followed by KA stimulation for 2 hrs in continued presence of compound followed by KA wash out and then further incubation with compound for 24 hrs by immunostaining analysis. The data set is classed as functional, tissue-based.

Data set [11] deals with Hippocampus. Put plainly: Neuroprotective activity against Sprague-Dawley rat hippocampus assessed as decrease in KA-induced excitotoxicity by measuring increase in GluR1 level in dense neuropil at 3 to 30 uM preincubated for 1 hr followed by KA stimulation for 2 hrs in continued presence of compound followed by KA wash out and then further incubation with compound for 24 hrs by immunostaining analysis. The class given is functional, tissue-based. Put shortly:
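Same hippocampal slice kainic acid protocol (60 μM, 2 h, after 1 h pretreatment; 24 h recovery with compound). Fixed hippocampal tissue from each treatment group immunostained with anti-GluR1 (1:200).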

Another data set is filed under the species Rattus norvegicus. Kind of data set: Neuroprotective activity against Sprague-Dawley rat assessed as decrease in KA-induced seizure severity. The class given is functional, organism-based.

Calls of active or inactive are those of the source.

Chain of Cannabinoid receptor 1 (Rattus norvegicus) (P20272 whole entry): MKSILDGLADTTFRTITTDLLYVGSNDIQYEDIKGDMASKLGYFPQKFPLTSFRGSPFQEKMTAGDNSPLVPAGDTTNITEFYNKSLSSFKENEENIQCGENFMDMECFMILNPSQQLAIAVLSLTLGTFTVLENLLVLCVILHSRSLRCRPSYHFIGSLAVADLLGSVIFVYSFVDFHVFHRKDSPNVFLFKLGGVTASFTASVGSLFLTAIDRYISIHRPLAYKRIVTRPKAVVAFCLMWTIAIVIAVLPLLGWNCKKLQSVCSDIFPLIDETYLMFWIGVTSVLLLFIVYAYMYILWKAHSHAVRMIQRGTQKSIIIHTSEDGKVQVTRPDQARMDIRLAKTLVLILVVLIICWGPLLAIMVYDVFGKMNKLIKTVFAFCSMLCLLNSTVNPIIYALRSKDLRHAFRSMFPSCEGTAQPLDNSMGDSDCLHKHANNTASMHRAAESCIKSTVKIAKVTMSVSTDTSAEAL

As a reminder, the IC50 is the point on the concentration scale where inhibition reaches its midpoint. By half-life is commonly meant the time needed for the level to fall by half in the phase considered. `C[C@@H]1CN(c2ccc(F)cc2)CCN1C(=O)Oc1cccc(N2CCS(=O)(=O)CC2)c1`: the Ratio IC50 (in data set [1]; in the data set filed under Homo sapiens [2]; in the data set filed under Homo sapiens [7]) was greater than 1000 each time. Further, the 50% inhibitory concentration (IC50) in data set [3] came to 11.7 nM; in data set [6], 6.3 nM. For the same molecule, in the data set on Hippocampus [4], the inhibition entry was “Active”. For the same molecule, the half-life is greater than 60 min in [5] and 15 to 25 min in data set [8]. In data set [9], the outcome was inactive.
As to `O=C(Oc1cccc(N2CCS(=O)(=O)CC2)c1)N1CCC(c2ccc(N3CCC3)cc2)CC1`, the Ratio IC50 (in data set [1]; in the data set listed under Homo sapiens [2]; in the data set listed under Homo sapiens [7]) was greater than 1000 throughout. In addition, the inhibition result in the data set with Hippocampus [10], in the data set on Hippocampus [11] and in the data set with Hippocampus [4] was “Active” each time. For the same molecule, the 50% inhibitory concentration (IC50) in [3] amounted to 7.9 nM; in data set [6] it was 5.8 nM. The half-life is greater than 60 min in data set [5] and 15 to 25 min in [8]. Also, the result in the data set filed under Rattus norvegicus was Active. Besides, the result in data set [9] was inactive.
